Most compounds without a hit are left out; they make up all but 4.9% or so of the library.
STAT3 activator: activators of IL-6 induced STAT3 signaling. AID 871. activation (% of control), % at 5.6 µM. U3A cells, IL-6 STAT3-luciferase reporter, luminescence; 100% = signal with IL-6 EC80 alone. 0.91% of 190,000 active;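 active = activation above the screen-wide mean of compound activation plus 3 SD, cut at about 130% in these data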;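 also: 0% = background luminescence of wells with medium and substrate only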
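Material: human STAT1-deficient U3A cells with stable STAT3-luciferase reporter / Probe or stimulus: IL-6 stimulus at 33 ng/mL final / Schedule: 1 h compound pre-exposure, 6 h IL-6 stimulation, 37 °C / Technique: luminescence / Read-out basis: percent of IL-6-only median luminescence / Control set: IL-6-only high control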
STAT3 inh-1: reduces IL-6 driven STAT3 reporter signal | inhibition, % at 5.5 µM | 0.89% of 190,000 active | U3A cells, IL-6 STAT3-luciferase reporter, luminescence; host cell line lacks STAT1;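 active = inhibition above the mean inhibition across all screened compounds plus 3 SD, cut at about 44% in these data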;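 also: 0% = DMSO only wells and 100% = 100 µM nifuroxazide control wells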
STAT1 inh: reduces IFN-gamma driven STAT1 reporter signal. NIH 3T3 STAT1-luciferase reporter, luminescence. inhibition, % at 5.5 µM. 0.35% of 200,000 active. AID 920;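 active = inhibition above a set limit, the mean inhibition across all tested compounds plus 3 SD, cut at about 34% in these data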;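 also: 0% = IFN-gamma with DMSO and 100% = IFN-gamma with 300 µM nifuroxazide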
STAT1 act: STAT1 signaling activation. AID 932. activation (% of control), % at 5.5 µM. NIH 3T3 STAT1-luciferase reporter, IFN-gamma, luminescence; 100% = IFN-gamma alone, no compound. 2.6% of 200,000 active;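 active = activation above the screen-wide mean activation plus 3 SD, cut at about 130% in these data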;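 also: raw ratio to IFN-gamma control signal so 100% means no change and 0% no light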
NF-kB expr up: NF-kB expression increase, human neuronal cells; NF-kB reporter expression; hits give high values; fold change at 12.5 µM; 1.6% of 190,000 active; AID 1239; in the data active = fold change above about 3.3
APP 5'UTR act: activates APP 5'UTR luciferase reporter; AID 1276; 1% of 190,000 active; activation, % at 2 µM; SH-SY5Y APP 5'UTR luciferase reporter, luminescence; zero percent = DMSO vehicle wells;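 active = activation above a set limit, based on mean plus 3 SD of controls, cut at about 140% in these data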
STAT3 inh-2: STAT3 inhibition, confirmation assay. shares compounds with STAT3 inh-1. U3A cells, IL-6 STAT3 luciferase reporter, luminescence; cell line lacks STAT1. inhibition, % at 5.7 µM. 45% of 1,200 active. AID 1265;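 active = inhibition above the hit cutoff computed for the primary STAT3 screen, cut at about 44% in these data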;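 also: 0% = IL-6 plus DMSO and 100% = IL-6 plus nifuroxazide control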
NFkB inh 2: NF-kappaB inhibition in STAT3 inhibitor counter-screen; shares compounds with STAT3 inh-1; HEK293T NF-kB luciferase reporter, TNF-alpha induced; inhibition, % at 5.7 µM; 36% of 1,200 active; AID 1308;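 active = inhibition above the mean of solvent-only control wells plus 3 SD, cutoff set per campaign, cut at about 13% in these data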;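 also: 0% = TNF-alpha with DMSO and 100% = TNF-alpha with MG high control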
STAT1 inh 2: counter-screen for STAT3 inhibitors: STAT1 inhibition. 27% of 1,200 active. shares compounds with STAT3 inh-1. NIH 3T3 STAT1-luciferase reporter, IFN-gamma induced, luminescence. inhibition, % at 5.7 µM. AID 1317;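 active = inhibition above the mean plus 3 SD of solvent-only control wells, limit set per screening run, cut at about 16% in these data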;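 also: 0% = DMSO with IFN-gamma and 100% = nifuroxazide control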
STAT1 activ conf: STAT1 activation, confirmation assay. activation (% of control), % at 5.7 µM. AID 1262. 97% of 1,200 active. shares compounds with STAT1 act. NIH 3T3 STAT1-luciferase reporter, IFN-gamma potentiation, luminescence; 100% = IFN-gamma EC80 alone, no compound;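 active = activation above a set limit carried over from the earlier primary STAT1 screen, cut at about 140% in these data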;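 also: simple ratio to median IFN-gamma plus DMSO wells so 0% means no light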
NFkB act STAT1ct: NF-kappaB activation in STAT1 activator counter-screen. activation (% of control), % at 5.7 µM. HEK293T NF-kB luciferase reporter, TNF-alpha stimulated, luminescence; 100% = TNF-alpha with vehicle only. AID 1306. 43% of 1,200 active. shares compounds with STAT1 act;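 active = activation above the mean of solvent-only control wells plus 3 SD, set per campaign, cut at about 130% in these data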;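 also: TNF-alpha given at a submaximal dose yielding about 80% of full reporter signal; values are well signal over median control so 100% means no change and 0% no light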
STAT3 act STAT1c: human STAT3 activation in STAT1 activator counter-screen. shares compounds with STAT1 act. U3A cells STAT3-luciferase reporter, IL-6, luminescence; cells lack STAT1; 100 = IL-6 alone, no compound effect. AID 1316. activation (% of control), % at 5.7 µM. 46% of 1,200 active;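 active = activation above the solvent-only control well mean plus 3 SD, set per plate batch, cut at about 110% in these data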;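 also: 0% = no luminescence and 100% = median IL-6 plus DMSO wells; higher means more STAT3 reporter activation so hits are non-selective activators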
Starred values were filed as active, the others as inactive; . = no result given.

SMILES | STAT3 activator | STAT3 inh-1 | STAT1 inh | STAT1 act | NF-kB expr up | APP 5'UTR act | STAT3 inh-2 | NFkB inh 2 | STAT1 inh 2 | others
COC(=O)c1cn[nH]c1NC(=S)Nc1ccc(C)cc1Cl | 59 | 50* | -76 | 170* | 1.5 | 169* | 10 | -24 | -170 | STAT1 activ conf=307*;NFkB act STAT1ct=127;STAT3 act STAT1c=98
COc1ccc(NC(=O)Nc2cccc(OC)c2)cc1 | 104 | 3 | -18 | 117 | . | 66 | . | . | .
O=C(Nc1ccccc1)c1cc2ccccc2o1 | 65 | 44* | -49 | 153* | 8.8* | 230* | 10 | -43 | -120 | STAT1 activ conf=227*;NFkB act STAT1ct=134*;STAT3 act STAT1c=99
O=Nc1c2cc(-c3ccccc3)[nH]nc-2c2ccccc12 | 23 | 98* | -6 | 105 | 4.8* | 101 | 48* | 30* | -17
COC(=O)c1cc(NC(=O)Cc2cc(OC)c(OC)c(OC)c2)cc(C(=O)OC)c1 | 101 | 4 | 6 | 96 | 0.92 | 14 | . | . | .
COCCNC(=O)C(C(=O)c1ccc(F)cc1)n1cc(C)ccc1=O (stereo unspecified) | 95 | 13 | -1 | 100 | 1.4 | 15 | . | . | .
Cc1ccc2cc(C#N)c(NCCNC(=O)C3CC3)nc2c1C | 58 | 56* | 8 | 93 | 0.87 | -10 | 14 | -4 | -8
c1ccc(-c2noc(-c3ccc4ccccc4c3)n2)cc1 | 54 | 57* | -56 | 151* | 3 | 150* | 0 | 11 | -89 | STAT1 activ conf=184*;NFkB act STAT1ct=76;STAT3 act STAT1c=91
CCCOc1ccc(/C=C/C(=O)Nc2ccc([N+](=O)[O-])cc2)cc1 | 46 | 72* | -3 | 103 | 1.2 | 9 | 36 | 15* | -11
CCc1cc2ccc(C)cc2nc1SCC(=O)Nc1cc(C)on1 | 102 | 1 | -4 | 101 | 0.92 | 2 | . | . | .
CCOC(=O)c1cc[n+](CC(=O)c2ccc(F)cc2)cc1 | 96 | 6 | 10 | 91 | 1.4 | 7 | . | . | .
N#C/C(=C\c1ccc(N2CCOCC2)o1)c1nc2ccccc2[nH]1 | 45 | 66* | -66 | 160* | 2.6 | 156* | 14 | -28 | -163 | STAT1 activ conf=255*;NFkB act STAT1ct=113;STAT3 act STAT1c=90
O=C(NN1C(=O)c2ccccc2C1=O)c1ccccc1[N+](=O)[O-] | 104 | 3 | 0 | 99 | 0.99 | 0 | . | . | .
CCCC(=O)Nc1ccc(C(=O)Nc2cccc(OC)c2)cc1 | 107 | -3 | -6 | 106 | 1.4 | 35 | . | . | .
COc1ccc(NC(=O)c2cc3ccccn3n2)cc1 | 67 | 46* | -23 | 120 | 6* | 149* | 20 | -29 | -96
CCN(CC)CCCN1CC(O)=C(c2nc3ccccc3s2)C1=N | 100 | 5 | -8 | 107 | 1.1 | -1 | . | . | .
O=C(Cn1c(=S)[nH]c2ccccc2c1=O)NCCc1ccccc1 | 106 | -2 | 7 | 95 | 1.1 | 5 | . | . | .
COc1ccc2nc(NC(=S)N(C)C)sc2c1 | 65 | 44* | -77 | 171* | 11* | 48 | 21 | -48 | -165 | STAT1 activ conf=257*;NFkB act STAT1ct=127;STAT3 act STAT1c=86
COc1ccc(C(=O)NCCC2=CCCCC2)cc1 | 58 | 52* | -43 | 138* | 3.4* | 154* | 23 | -1 | -74
